pKi: −log10 of the molar value. Activity calls are given as the source filed them. No cut-off for these calls is given here.
Columns and labels:
[1] = Inhibition of Dengue virus NS2B-NS3 protease expressed in Escherichia coli BL21 lambda (DE3) using Abz-NleKRRS-3-(NO2)Y as substrate compound preincubated for 15 mins before substrate addition measured up to 15 mins by spectrofluorimetry
Prothrombin [2] = target: T1, Prothrombin (Homo sapiens, UniProt P00734); test: Inhibition of human thrombin using Boc-VPR-AMC as substrate at 25 uM preincubated for 15 mins before substrate addition measured up to 10 mins by spectrofluorimetry
West Nile virus = test: Inhibition of West Nile virus NS2B-NS3 protease expressed in Escherichia coli BL21 lambda (DE3) using Abz-GLKRGG-3-(NO2)Y as substrate at 50 uM preincubated for 15 mins before substrate addition measured up to 15 mins by spectrofluorimetry
Outline: (§1)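 Single-concentration screen against His-tagged NS2B-NS3 protease (Ni²⁺-affinity purified from E. coli). Enzyme was 100 nM for Dengue or 150 nM for West Nile. Inhibitor at 50 µM was preincubated 15 min with enzyme, then internally quenched FRET substrate (final 50 µM) was added. Read at ex 320/em 405 nm for 15 min. Rate taken as RFU/s; % inhibition is the mean of triplicates.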

Dengue virus [3] = test: Inhibition of Dengue virus NS2B-NS3 protease expressed in Escherichia coli BL21 lambda (DE3) using Abz-NleKRRS-3-(NO2)Y as substrate at 50 uM preincubated for 15 mins before substrate addition measured up to 15 mins by spectrofluorimetry; outline: as §1
Prothrombin [4] = target: T1, Prothrombin; test: Inhibition of human thrombin using Boc-VPR-AMC as substrate compound preincubated for 15 mins before substrate addition measured up to 10 mins by spectrofluorimetry
[5] = Inhibition of West Nile virus NS2B-NS3 protease expressed in Escherichia coli BL21 lambda (DE3) using Abz-GLKRGG-3-(NO2)Y compound preincubated for 15 mins before substrate addition measured up to 15 mins by spectrofluorimetry
[6] = Selectivity ratio of Ki for human thrombin to Ki for West Nile virus NS2B-NS3 protease
[7] = Selectivity ratio of Ki for human thrombin to Ki for Dengue virus NS2B-NS3 protease
Dengue virus [8] = test: Binding affinity to Dengue virus NS2B-NS3 protease catalytic center assessed as quenching of Trp50 intrinsic fluorescence in presence of aprotinin
Dengue virus [9] = test: Binding affinity to Dengue virus NS2B-NS3 protease catalytic center assessed as quenching of Trp50 intrinsic fluorescence

| Structure (SMILES) | inhibition (Prothrombin [2]) | inhibition (West Nile virus) | inhibition (Dengue virus [3]) | other results |
| --- | --- | --- | --- | --- |
| N#C/C(=C\c1ccc(N2CCOCC2)o1)C(=O)NC1CC1 | 47% | 24% | 10.5% | pKi [1]: 3.74; pKi (Prothrombin [4]): 4.63; pKi [5]: < 3.70 |
| N#C/C(=C\c1ccc(O)cc1)C(N)=O | 24.4% | 55% | 51.7% | pKi [1]: 4.45; pKi (Prothrombin [4]): 3.99; Ratio Ki [6]: 2.3; pKi [5]: 4.35; Ratio Ki [7]: 2.8 |
| N#C/C(=C\c1c[nH]c2ccccc12)C(N)=O | 16.4% | 33.4% | 23.7% |  |
| N#C/C(=C\c1ccc(N2CCCC2)cc1)C(N)=O | 17.7% | 24.6% | 24.3% |  |
| CN(C)c1ccc(/C=C/C=C(\C#N)C(=O)NC2CC2)cc1 | 16.2% | 17.1% | 10.3% |  |
| N#CC(Cc1c[nH]c2ccccc12)C(N)=O (stereo unspecified) | inactive | inactive | inactive |  |
| N#C/C(=C\c1ccc(C#N)cc1)C(N)=O | 10.6% | 20% | 13.3% |  |
| C/C(=C(\C#N)C(N)=O)c1ccc(O)cc1 | inactive | 22.7% | 13.2% |  |
| N#C/C(=C\c1cccc(O)c1)C(N)=O | 9.8% | 18.1% | 15.7% |  |
| CCC/C(=C(\C#N)C(N)=O)c1ccccc1 | 6.9% | 16% | 7.6% |  |
| CN(C)c1ccc(/C=C(\C#N)C(=O)N2CCOCC2)cc1 | 25.1% | 38.1% | 43.3% |  |
| CC(C)c1ccc(/C=C(\C#N)C(=O)NCC2CCCO2)cc1 (stereo unspecified) | 14.4% | 46.3% | 28.2% | pKi [1]: 4.01; Activity (Dengue virus [8]): inactive; pKi (Prothrombin [4]): 3.78; Activity (Dengue virus [9]): Active; pKi [5]: 4.00 |
| CN1CCN(c2c(F)c(F)c(/C=C(\C#N)C(N)=O)c(F)c2F)CC1 | 28.5% | 31.9% | 19.2% |  |
| N#C/C(=C\c1ccc(O)c(O)c1)C(N)=O | 18.4% | 28.8% | 34.9% |  |
| CN(C)c1ccc(/C=C(\C#N)C(=O)NCC2CCCO2)cc1 (stereo unspecified) | 19.8% | 28.1% | 23.3% |  |
| CN(C)c1ccc(/C=C(\C#N)C(=O)NC2CC2)cc1 | 23.7% | 33.2% | 22.6% |  |

| Structure (SMILES) | inhibition (Prothrombin [2]) | inhibition (West Nile virus) | inhibition (Dengue virus [3]) | other results |
| --- | --- | --- | --- | --- |
| C/C(=C(\C#N)C(N)=O)c1ccccc1 | 9.7% | 18.4% | 9% |  |
| C/C(=C(/C#N)C(N)=O)c1ccccc1 | 7.3% | 13.7% | inactive |  |
| N#C/C(=C\c1ccc(O)cc1)C(=O)NC1CC1 | 18.8% | 57.3% | 44.7% |  |
| CC(C)/C(=C(/C#N)C(N)=O)c1ccccc1 | 16.7% | inactive | inactive |  |
| N#C/C(=C\c1ccc(CO)cc1)C(N)=O | 8.7% | 21.7% | 22.1% |  |
| N#C/C(=C\c1ccc(Cl)s1)C(N)=O | 27.9% | 23.8% | 22% |  |
| CN(C)c1ccc(/C=C(\C#N)C(=O)NCc2ccccn2)cc1 | inactive | 21.3% | 25.3% |  |
| CCC/C(=C(/C#N)C(N)=O)c1ccccc1 | 11.1% | 15.3% | 6.7% |  |
| N#C/C(=C\c1ccc(C(=O)N2CCCCC2)cc1)C(N)=O | inactive | 24% | 22.3% |  |
| N#C/C(=C\c1ccc(Br)s1)C(=O)NC1CC1 | 17.9% | 10.5% | inactive |  |
| CC(=C\c1ccccc1)/C=C(\C#N)C(N)=O | 20.5% | 34.6% | 30.2% |  |
| N#CC(Cc1ccc(N2CCOCC2)cc1)C(N)=O (stereo unspecified) | inactive | 7.9% | inactive |  |
| C/C(=C(/C#N)C(N)=O)c1ccc(O)cc1 | inactive | 21.9% | 16.8% |  |
| CN(C)c1ccc(/C=C(\C#N)C(N)=S)cc1 | 13.7% | inactive | inactive |  |
| N#C/C(=C\c1ccccc1)C(N)=O | 12.5% | 9.3% | 15% |  |
